FAK blocker: FAK kinase inhibitors, primary screen, biochemical; Focal adhesion kinase 1 (Homo sapiens), Q05397; biochemical FAK kinase activity assay; inhibition, %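 (tested at 7 µM)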; 0.84% of 97,000 active; in the data active = inhibition above about 19%;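 note: 0% = DMSO and 100% = reference compound high control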
Target sequence (Q05397 whole entry, looked up): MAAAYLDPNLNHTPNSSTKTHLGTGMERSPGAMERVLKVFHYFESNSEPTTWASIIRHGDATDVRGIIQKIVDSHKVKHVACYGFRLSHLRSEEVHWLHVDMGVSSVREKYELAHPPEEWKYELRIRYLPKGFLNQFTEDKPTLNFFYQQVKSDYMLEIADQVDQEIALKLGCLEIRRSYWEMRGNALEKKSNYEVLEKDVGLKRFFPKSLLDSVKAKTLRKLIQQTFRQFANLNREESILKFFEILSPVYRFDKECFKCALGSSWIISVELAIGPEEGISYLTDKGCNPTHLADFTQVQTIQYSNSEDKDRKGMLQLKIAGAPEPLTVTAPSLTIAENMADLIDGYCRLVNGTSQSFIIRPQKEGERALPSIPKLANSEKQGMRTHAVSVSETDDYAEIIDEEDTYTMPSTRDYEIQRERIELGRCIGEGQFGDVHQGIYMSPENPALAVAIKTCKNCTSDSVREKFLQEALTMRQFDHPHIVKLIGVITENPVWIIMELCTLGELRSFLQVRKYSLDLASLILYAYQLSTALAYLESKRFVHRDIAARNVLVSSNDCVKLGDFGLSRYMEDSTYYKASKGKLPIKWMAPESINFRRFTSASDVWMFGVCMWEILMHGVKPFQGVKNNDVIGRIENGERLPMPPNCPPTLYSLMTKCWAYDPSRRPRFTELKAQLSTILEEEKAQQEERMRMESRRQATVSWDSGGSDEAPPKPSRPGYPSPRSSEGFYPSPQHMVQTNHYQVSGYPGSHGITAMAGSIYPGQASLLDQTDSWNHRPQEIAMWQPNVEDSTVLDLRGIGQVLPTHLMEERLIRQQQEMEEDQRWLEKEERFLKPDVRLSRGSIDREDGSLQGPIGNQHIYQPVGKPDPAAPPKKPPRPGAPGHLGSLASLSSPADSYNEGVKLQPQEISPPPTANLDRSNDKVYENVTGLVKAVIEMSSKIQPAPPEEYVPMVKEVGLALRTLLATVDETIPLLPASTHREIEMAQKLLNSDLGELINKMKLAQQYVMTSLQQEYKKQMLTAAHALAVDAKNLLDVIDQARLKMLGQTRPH
IL1B NFkB inh: inhibitors of IL-1B driven NFkB p65 nuclear import, primary screen, imaging, HUVEC, IL-1B stimulus, high-content imaging; HUVEC IL-1B NFkB p65 nuclear translocation imaging; inhibition, % at 2 µM; 0.43% of 94,000 active;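 active = inhibition above about 30% together with a positive call from visual inspection of the well image, limit read from the data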;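 note: nuclear over cytoplasmic p65 intensity ratio measured by imaging; 0% = IL-1B stimulated DMSO wells and 100% = unstimulated DMSO wells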
Rev-RRE block: HIV-1 Rev-RRE binding inhibitors, primary screen, biochemical, FRET, protein-RNA interaction; 0.79% of 97,000 active; inhibition, % at 8 µM; Rev peptide-RRE RNA binding; P05866; AID 704, 2007;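 active = inhibition above the screen-wide mean plus 3 SD, cut at about 35% in these data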;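 note: 0% = median DMSO wells and 100% = median Neomycin B control wells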
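Test system – labelled RRE RNA duplex and labelled Rev peptide · Signal – fluorescein-to-Cy5 FRET, 480 nm excitation · Evaluation – % inhibition of FRET ratio versus controls · Benchmarks – DMSO low control, neomycin B high control · Incubation – 5 min RNA-compound premix plus 15 min binding step, 25 °C · Medium – HEPES pH 7.5 salt buffer with EDTA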
HUVEC tox IL1B: cytotoxicity in IL-1B stimulated HUVEC, primary screen, cytotoxicity control for IL-1B NFkB translocation project, imaging, Hoechst nuclear count, IL-1B stimulus; HUVEC cell count loss; cell count reduction, % at 2 µM; 0.41% of 94,000 active; AID 845, 2007;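 active = cell count reduction more than 3 SD above the screen-wide mean, cut at about 70% in these data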;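 note: normalized per plate to untreated control cells as the no-loss baseline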
Measles CPE: compounds protecting cells from measles virus cytopathic effect, primary screen, measles RdRp inhibitor project, single point, MLSMR library, absorbance | Measles virus-infected cells, CPE protection | protection (pct of control), % at 4 µM | AID 841, 2007 | 1.5% of 140,000 active; in the data active = protection mostly above about 24%, no sharp cut-off; inactive = mostly below about 26%
IL1B NFkB pot: enhancers of NFkB p65 translocation in HUVEC – imaging, IL-1B stimulus, high-content imaging, primary screen | HUVEC IL-1B NFkB p65 nuclear translocation imaging | activation, % at 2 µM | 0.3% of 94,000 active;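 active = activation above 40%, about the mean plus 3 SD, also judged a hit on visual image review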;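 note: percent activation is computed from the nuclear over cytoplasmic p65 intensity ratio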
The depositor's hits bear a star; . = no result given; [ ] = remark or other dose. In the library only some 3.3% were active in any assay of this set; here they are far more common.

SMILES	FAK blocker	IL1B NFkB inh	Rev-RRE block	HUVEC tox IL1B	Measles CPE	IL1B NFkB pot
CCC(C)c1ccc(NC(=O)C/C(C)=N/NC(=O)c2cnccn2)cc1 (stereo not given)	.	.	.	.	5	.
COc1ccc(N=NC2=C(O)CC(C)(C)CC2=O)cc1	4	-10	11	-8	10	10
CCCn1c(/N=C/c2ccc3c(c2)OCO3)nc2ccccc21	2	.	11	.	32*	.
CN1CCN(CCCNC(=O)Cn2nc(-c3ccccc3)ccc2=O)CC1	.	.	.	.	2	.
CCOc1ccc2[nH]c(=O)c(CN(CC3CCCN3CC)C(=O)NCc3ccccc3)cc2c1 (stereo not given)	.	.	.	.	25*	.
O=C(O)C1CCC(=O)N1Cc1ccccc1Cl (stereo not given)	.	.	.	.	0	.
O=C(N/N=C/c1ccc(OCC(=O)N2CCCCC2)cc1)c1ccccc1O	.	.	.	.	6	.
Cn1c(=O)c2c(nc(NCc3ccc4c(c3)OCO4)n2Cc2ccc(F)cc2)n(C)c1=O	1	44*	11	-29	16	-44
O=C1/C(=C/c2cccc(F)c2)CSc2sccc21	2	-16	5	13	5	16
N#C/C(C(=O)N1CCOCC1)=C1/SC(Cc2ccccc2)C(=O)N1c1ccccc1 (stereo not given)	-4	-11	44*	-2	2	11
COc1ccc(S(=O)(=O)N2CCN(C(=O)c3ccco3)CC2)cc1OC	0	-1	3	-7	57*	1
COc1ccc(OCCCc2c(C)n[nH]c2C)cc1	-1	-3	7	9	4	3
CNC(=O)OCc1cccc(COC(=O)NC)n1	-3	-9	2	-52	46*	9
CN(C(=O)CSCC(=O)O)C1CCCCC1	.	.	.	.	12	.
COc1cccc(C2C(C(=O)c3cccs3)=C(O)C(=O)N2c2cc(C)on2)c1 (stereo not given)	-12	-5	3	-26	37*	5
CCCNc1ncnc2nc[nH]c12	.	.	.	.	40*	.
NC(=O)C1(N2CCCCC2)CCN(C2CC(=O)N(CCc3ccccc3)C2=O)CC1 (stereo not given)	-1	5	4	6	12	-5
Cc1ccc(N=Cc2sc(O)c3ccccc23)c(C)c1	-7	-22	93*[fluorescence artefact?]	-20	-1	22
CCOC(=O)SC1=N/C(=C\c2ccc(N(C)C)cc2)C(=O)S1	0	-14	101*[fluorescence artefact?]	-55	5	14
COc1cc(C2=NOC(C(=O)N3CCOCC3)C2)cc(OC)c1OC (stereo not given)	3	3	0	-9	.	-3
CC(NC(=O)NCc1cccnc1)(C(F)(F)F)C(F)(F)F	-3	-3	8	-90	11	3
Cc1ccc(Cn2ccc(NC(=O)c3noc4c3CCCCC4)n2)cc1	.	.	.	.	62*	.
COc1ccc(NC(=O)C(c2cc3c(cc2[N+](=O)[O-])OCO3)N(C)Cc2ccccc2)cc1 (stereo not given)	.	.	.	.	3	.
Cc1ccc2nc(SCC(=O)Nc3ccc(F)c([N+](=O)[O-])c3)[nH]c2c1	.	.	.	.	19	.
O=C(c1sc2ccccc2c1Cl)N(Cc1ccccc1)C1CCS(=O)(=O)C1 (stereo not given)	6	66*	11	10	7	-66
SMILES	FAK blocker	IL1B NFkB inh	Rev-RRE block	HUVEC tox IL1B	Measles CPE	IL1B NFkB pot
CCOC(=O)c1c(NC(=O)COC)sc(C)c1C	2	-49	8	-25	6	49*
CCCCCn1nc(-c2ccccc2)c2nc3ccccc3nc21	0	15	90*[fluorescence artefact?]	-4	9	-15
Cc1ccc(-c2nc3cnccn3c2Nc2c(C)cccc2C)o1	0	3	13	-24	1	-3
Cc1ccc(N2CC(C(=O)N/N=C/c3cccc([N+](=O)[O-])c3)CC2=O)cc1 (stereo not given)	2	-3	13	-35	17	3
Cc1nc2ccc(NC(=O)c3cc([N+](=O)[O-])cc([N+](=O)[O-])c3Cl)cc2s1	.	.	.	.	0	.
COc1ccc(NC(=O)C2CCCCN2N)cc1OC (stereo not given)	-2	-41	-4	-38	18	41*
O=C(Cn1cnc2c(nnn2Cc2ccc(F)cc2)c1=O)NCC1CCCO1 (stereo not given)	0	-7	2	-22	5	7
CC1CCN(CCCNC(=O)c2ccc(CS(=O)(=O)Cc3ccccc3F)o2)CC1	-2	5	-2	-33	23	-5
O=C(NCc1ccccc1Cl)c1ccc(S(=O)(=O)Nc2cccc(C(F)(F)F)c2)cc1	.	.	.	.	5	.
N#CC1=C(N)Nc2nc3ccccc3n2C1c1ccc(Cl)cc1 (stereo not given)	.	.	.	.	3	.
COC(=O)c1ccc(OC(C)C(=O)c2ccc(C)cc2)cc1 (stereo not given)	.	.	.	.	26	.
COC(=O)C1CCN(c2ccc(C(N)=O)cc2[N+](=O)[O-])CC1	.	.	.	.	4	.
C=CCNC(=O)C(=O)N/N=C/c1ccco1	.	.	.	.	14	.
CCCOc1ccccc1NC(=O)c1ccc(N)cc1	3	-17	8	-25	5	17
Cn1nc([N+](=O)[O-])nc1Oc1ccc(C(C)(C)C)cc1	.	.	.	.	6	.
O=C(c1nc2ncccn2n1)N1CCN(c2ccccc2)CC1	0	7	6	-2	43*	-7
Cc1cc(C)nc(NC(=O)/C=C/c2cccs2)c1	2	9	1	-64	4	-9
Cc1nn(Cc2cccc(C(=O)N3N=C(C(F)F)CC3(O)C(F)F)c2)c(C)c1[N+](=O)[O-] (stereo not given)	-1	-3	9	8	42*	3
CC(C)C(=O)Nc1nnc(CSCc2ccccc2F)s1	0	54*	5	-6	15	-54
COc1ccc(C(=O)/C=C/Nc2ccc(S(=O)(=O)Nc3onc(C)c3C)cc2)cc1	.	.	.	.	43*	.
O=c1oc2ccc3ccccc3c2cc1-c1nnc(-c2ccccc2)o1	-5	2	6	-7	30	-2
CC(=O)CC(c1ccc([N+](=O)[O-])cc1)c1c(O)c2ccccc2oc1=O (stereo not given)	9	-9	3	10	36*	9
O=C(N/N=C/c1cccc([N+](=O)[O-])c1)c1cc2ccccc2o1	.	.	.	.	12	.
CCN1CC2=C(OC(N)=C(C#N)C2c2cccs2)/C(=C/c2cccs2)C1 (stereo not given)	7	-10	42*	-9	10	10
CC(C)NC(=O)C(Sc1ccccc1)c1ccccc1 (stereo not given)	1	0	1	4	30*	0
CC(C)c1ccc(-c2c(C#N)c(N)nc(SCC(=O)N3CCCCC3)c2C#N)cc1	-11	3	10	11	33*	-18
